Converted amounts (≈) assume the structure as drawn.
What was measured:
[1] = molecular target: T1, Renin (Homo sapiens, UniProt P00797); experiment: Inhibitory concentration against human plasma renin at pH 7.4; assay type: cell-free
T1 sequence (P00797 whole entry): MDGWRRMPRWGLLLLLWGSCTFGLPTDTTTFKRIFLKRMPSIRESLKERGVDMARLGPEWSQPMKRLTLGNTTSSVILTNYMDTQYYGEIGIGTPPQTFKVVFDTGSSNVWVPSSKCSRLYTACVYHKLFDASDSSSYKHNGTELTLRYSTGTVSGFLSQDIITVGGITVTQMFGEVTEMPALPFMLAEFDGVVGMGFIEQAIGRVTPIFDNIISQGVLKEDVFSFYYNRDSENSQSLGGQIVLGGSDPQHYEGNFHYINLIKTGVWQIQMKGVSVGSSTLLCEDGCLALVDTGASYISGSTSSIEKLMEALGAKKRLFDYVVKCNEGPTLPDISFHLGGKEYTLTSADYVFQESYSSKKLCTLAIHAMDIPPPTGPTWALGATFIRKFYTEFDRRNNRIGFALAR

[2] = Integrated area under the plasma drug level-time curve was determined in systemic circulation after intraduodenal dose of 10 mg/kg in ferret; assay type: ADME, organism-based, Mustela putorius furo; design: dose 10 mg/kg, route intraduodenal
How it was run: (§1)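 Intraduodenal 10 mg/kg to anesthetized rats or ferrets. Compound dissolved in ethanol with 110 mol % HCl, then diluted in aqueous hydroxypropyl methylcellulose to 25% ethanol (10 mg/mL). Plasma sampled id rat 15, 30, 60, 120 min; id ferret 5, 15, 30, 60, 120, 180 min. Drug measured by renin inhibition assay or HPLC. AUC in ng h/mL. Bioavailability is relative to iv 1.0 mg/kg (rat) or 0.3 mg/kg (ferret).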

[3] = Integrated area under the plasma drug level-time curve was determined in systemic circulation after intraduodenal dose of 10 mg/kg in rat; assay type: ADME, organism-based; design: dose 10 mg/kg, route intraduodenal; how it was run: as §1
[4] = Peak concentration was determined in systemic circulation after intraduodenal dose of 10 mg/kg in ferret; assay type: ADME, organism-based, Mustela putorius furo; design: dose 10 mg/kg, route intraduodenal; details: in vivo, read-out: Activity; how it was run: as §1
[5] = Peak concentration was determined in systemic circulation after intraduodenal dose of 10 mg/kg in rat; assay type: ADME, organism-based; design: dose 10 mg/kg, route intraduodenal; details: in vivo, read-out: Activity; how it was run: as §1
[6] = Bioavailability in ferret (dose 10 mg/kg i.d.); assay type: ADME, organism-based, Mustela putorius furo; details: in vivo; how it was run: as §1
[7] = Bioavailability in rat (dose 10 mg/kg i.d.); assay type: ADME, organism-based; details: in vivo; how it was run: as §1
[8] = Solubility at pH 7.4; assay type: physicochemical; details: buffer
[9] = Bioavailability in the portal circulation after 10 minutes was determined after intraduodenal dose of 10 mg/kg in rat by HPLC method; assay type: ADME, organism-based; details: plasma (portal circulation), read-out: Plasma level
How it was run: (§2)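 Screening model in anesthetized rats given 10 mg/kg intraduodenally. Formulation was ethanol stock with 110 mol % HCl, diluted with aqueous hydroxypropyl methylcellulose to 25% ethanol. Systemic and portal blood drawn at 10 and 30 min in the same animals. Drug level (ng/mL) measured by HPLC or renin inhibition assay. Mean ± SEM, n = 3 unless noted.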

[10] = Bioavailability in the portal circulation after 30 minutes was determined after intraduodenal dose of 10 mg/kg in rat by HPLC method; assay type: ADME, organism-based; details: plasma (portal circulation), read-out: Plasma level; how it was run: as §2
[11] = Bioavailability in the systemic circulation after 10 minutes was determined after intraduodenal dose of 10 mg/kg in rat by HPLC method; assay type: ADME, organism-based; details: plasma (systemic circulation), read-out: Plasma level; how it was run: as §2
[12] = Bioavailability in the systemic circulation after 30 minutes was determined after intraduodenal dose of 10 mg/kg in rat by HPLC method; assay type: ADME, organism-based; details: plasma (systemic circulation), read-out: Plasma level; how it was run: as §2
[13] = Partition coefficient in the octanol/water phase at pH 7.4; assay type: physicochemical
How it was run: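 log P measured by octanol/water partition at pH 7.4.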

[14] = Bioavailability in the portal circulation after 30 minutes was determined after intraduodenal dose of 10 mg/kg in rat by renin inhibition assay; assay type: ADME, organism-based; details: plasma (portal circulation), read-out: Plasma level; how it was run: as §2
[15] = Bioavailability in the portal circulation after 10 minutes was determined after intraduodenal dose of 10 mg/kg in rat by renin inhibition assay; assay type: ADME, organism-based; details: plasma (portal circulation), read-out: Plasma level; how it was run: as §2
[16] = Bioavailability in the systemic circulation after 10 minutes was determined after intraduodenal dose of 10 mg/kg in rat by renin inhibition assay; assay type: ADME, organism-based; details: plasma (systemic circulation), read-out: Plasma level; how it was run: as §2
[17] = Bioavailability in the systemic circulation after 30 minutes was determined after intraduodenal dose of 10 mg/kg in rat by renin inhibition assay; assay type: ADME, organism-based; details: plasma (systemic circulation), read-out: Plasma level; how it was run: as §2
[18] = Integrated area under the plasma drug level-time curve was determined in portal circulation after intraduodenal dose of 10 mg/kg in monkey; assay type: ADME, organism-based; design: dose 10 mg/kg, route intraduodenal; details: simiiformes
How it was run: (§3)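 Anesthetized, salt-depleted cynomolgus monkeys dosed intraduodenally at 10 mg/kg in HCl salt/ethanol–hydroxypropyl methylcellulose vehicle (25% ethanol). Systemic and portal plasma drug levels measured by renin inhibition assay. AUC in ng h/mL. Bioavailability compared against an iv dose of 0.3 mg/kg or 1.0 mg/kg, the latter taken from earlier work. Mean ± SEM.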

[19] = Integrated area under the plasma drug level-time curve was determined in systemic circulation after intraduodenal dose of 10 mg/kg in monkey; assay type: ADME, organism-based; design: dose 10 mg/kg, route intraduodenal; details: simiiformes; how it was run: as §3
[20] = Bioavailability was determined after intraduodenal dose of 10 mg/kg in monkey (compared to 1 mg/kg intravenous dose); assay type: ADME, organism-based; details: simiiformes, in vivo, read-out: Bioavailabiility; how it was run: as §3
[21] = Hypotension peak is percentage change from predose baseline pressure observed after intraduodenal dose of 10 mg/kg in monkey; assay type: ADME, organism-based; design: dose 10 mg/kg, route intraduodenal; details: simiiformes, in vivo, other
How it was run: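 Anesthetized, salt-depleted cynomolgus monkeys given 10 mg/kg intraduodenally. Mean arterial pressure followed for up to 5 h. Peak fall expressed as % change from predose baseline. Difference from baseline significant if P < 0.05. Mean ± SEM.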

[22] = Peak concentration was determined in portal circulation after intraduodenal dose of 10 mg/kg in monkey; assay type: ADME, organism-based; design: dose 10 mg/kg, route intraduodenal; details: simiiformes, in vivo, read-out: Activity; how it was run: as §3
[23] = Peak concentration was determined in systemic circulation after intraduodenal dose of 10 mg/kg in monkey; assay type: ADME, organism-based; design: dose 10 mg/kg, route intraduodenal; details: simiiformes, in vivo, read-out: Activity; how it was run: as §3
[24] = Bioavailability in the systemic circulation after 10 minutes was determined after intraduodenal dose of 15 mg/kg in rat by renin inhibition assay; assay type: ADME, organism-based; details: plasma (systemic circulation), read-out: Plasma level

SMILES | IC50 [1] [nM] | solubility [8] [µg/mL] | concentration at 10 min [9] [ng/mL] | concentration at 0.5 h [10] [ng/mL] | concentration at 10 min [11] [ng/mL] | concentration at 0.5 h [12] [ng/mL] | logD [13] | other results
CC(C)C[C@H](O)[C@H](O)[C@H](CC1CCCCC1)NC(=O)[C@H](Cc1cscn1)NC(=O)[C@@H](CC(=O)N(C)CCc1c[nH]c2ccccc12)Cc1ccccc1 | 33 |  |  |  |  |  |  | 
CC(C)C[C@H](O)[C@H](O)[C@H](CC1CCCCC1)NC(=O)[C@H](Cn1cccn1)NC(=O)[C@@H](CC(=O)N(C)CCc1ccccn1)Cc1ccccc1 | 1.6 | 14 (≈ 20.3 µM) | 2200 | 4500 | 220 | 300 | > 4.2 | AUC [2]: 870 ng·h/mL; AUC [3]: 760 ng·h/mL; Cmax [4]: 400 ng/mL; Cmax [5]: 460 ng/mL; bioavailability [6]: 35%; bioavailability [7]: 20%
CC(C)C[C@H](O)[C@H](O)[C@H](CC1CCCCC1)NC(=O)[C@H](Cc1cscn1)NC(=O)[C@H](Cc1ccccc1)CS(=O)(=O)N(C)CCc1ccccn1 | 1.8 |  |  |  |  |  | > 4.5 | 
CC(C)C[C@H](O)[C@H](O)[C@H](CC1CCCCC1)NC(=O)[C@H](Cc1cscn1)NC(=O)[C@@H](CC(=O)N(C)CCN1CCN(C)CC1)Cc1ccccc1 | 8.5 |  |  |  |  |  | 3.58 | concentration at 0.5 h [14]: 590 ng/mL; concentration at 10 min [15]: 580 ng/mL; concentration at 10 min [16]: 80 ng/mL; concentration at 0.5 h [17]: 74 ng/mL
CC(C)C[C@H](O)[C@H](O)[C@H](CC1CCCCC1)NC(=O)[C@H](Cn1ccnc1)NC(=O)[C@@H](CC(=O)N(C)CCc1ccccn1)Cc1ccccc1 | 14 |  |  |  |  |  |  | 
CC(C)C[C@H](O)[C@H](O)[C@H](CC1CCCCC1)NC(=O)[C@H](Cc1cscn1)NC(=O)[C@H](Cc1ccccc1)CS(=O)(=O)N1CCN(C)CC1 [ZANKIREN] |  |  |  |  |  |  | 4.57 | AUC [18]: 3800 ng·h/mL; AUC [2]: 1500 ng·h/mL; AUC [19]: 340 ng·h/mL; AUC [3]: 620 ng·h/mL; bioavailability [20]: 5.1%; Change [21]: 37%; Cmax [22]: 2400 ng/mL; Cmax [4]: 940 ng/mL; Cmax [23]: 130 ng/mL; Cmax [5]: 470 ng/mL; bioavailability [6]: 82%; bioavailability [7]: 23%; concentration at 10 min [24]: 280 ng/mL; concentration at 0.5 h [17]: 440 ng/mL

Now from value to compound, other results behind:

IC50 [1] [nM] | solubility [8] [µg/mL] | concentration at 10 min [9] [ng/mL] | concentration at 0.5 h [10] [ng/mL] | concentration at 10 min [11] [ng/mL] | concentration at 0.5 h [12] [ng/mL] | logD [13] | SMILES | other results
0.72 | 44 (≈ 63.3 µM) | 1900 | 2300 | 140 | 230 | > 4.2 | CC(C)C[C@H](O)[C@H](O)[C@H](CC1CCCCC1)NC(=O)[C@H](Cc1cscn1)NC(=O)[C@@H](CC(=O)N(C)CCn1cccn1)Cc1ccccc1 | 
4.1 |  | 930 | 600 | 33 | 33 |  | COCCN(C)C(=O)C[C@@H](Cc1ccccc1)C(=O)N[C@@H](Cc1cscn1)C(=O)N[C@@H](CC1CCCCC1)[C@@H](O)[C@@H](O)CC(C)C | 
3 | 12 (≈ 17 µM) |  |  |  | 190 | > 4.2 | CC(C)C[C@H](O)[C@H](O)[C@H](CC1CCCCC1)NC(=O)[C@H](Cc1cscn1)NC(=O)[C@@H](CC(=O)N(C)CCc1ccncc1)Cc1ccccc1 | 

Reference: ChEMBL document CHEMBL1126595, “Studies directed toward the design of orally active renin inhibitors. 2. Development of the efficacious, bioavailable renin inhibitor (2S)-2-benzyl-3- [[(1-methylpiperazin-4-yl)sulfonyl]propionyl]-3-thiazol-4-yl-L-alanine amide of (2S,3R,4S)-2-amino-1-cyclohexyl-3,4-dihydroxy-6-methylheptane …” (J Med Chem, 1993)
